Calls of active or inactive are those of the source. No cut-off for these calls is given here.
Tests used:
[1] = target: Delta-type opioid receptor (Rattus norvegicus, UniProt P33533); assay: Displacement of [3H][Ile5,6]deltorphin II from delta opioid receptor in rat brain membranes incubated for 45 mins by liquid scintillation counting method; format: cell membranes, Membrane
Procedure, shortened: (§1)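 Rat brain membranes (cerebella removed; 0.3–0.5 mg protein) in 50 mM Tris-HCl, pH 7.4, were incubated 45 min at 35 °C with 1 nM [3H]DAMGO (MOR) or 0.5 nM [3H][Ile5,6]deltorphin II (DOR) plus varied test concentrations. Nonspecific binding was set with 10 μM naloxone. Samples were GF/C filtered, washed and scintillation counted. Ki was obtained by Cheng–Prusoff; duplicates, 3–4 experiments.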

[2] = target: Kappa-type opioid receptor (Cavia porcellus, UniProt P41144); assay: Displacement of [3H]U69,593 from kappa opioid receptor in guinea-pig brain membranes incubated for 30 mins by liquid scintillation counting method; format: cell membranes, Membrane
Kappa-type opioid receptor, sequence (P41144 whole entry): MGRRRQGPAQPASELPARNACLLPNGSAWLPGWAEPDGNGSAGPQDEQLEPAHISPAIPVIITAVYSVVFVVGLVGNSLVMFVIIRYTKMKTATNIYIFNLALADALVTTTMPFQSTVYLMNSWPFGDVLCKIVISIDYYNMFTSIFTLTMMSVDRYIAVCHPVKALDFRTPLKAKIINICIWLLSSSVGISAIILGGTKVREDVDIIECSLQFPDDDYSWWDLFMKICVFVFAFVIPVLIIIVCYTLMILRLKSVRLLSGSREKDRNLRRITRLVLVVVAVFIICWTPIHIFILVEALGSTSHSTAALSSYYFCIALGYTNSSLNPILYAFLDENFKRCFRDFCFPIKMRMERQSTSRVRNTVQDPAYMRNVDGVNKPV
Procedure, shortened: (§2)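 Guinea-pig brain membranes (0.3–0.5 mg protein) in 50 mM Tris-HCl, pH 7.4, were incubated with 1 nM [3H]U69,593 for 30 min at 30 °C, with 10 μM naloxone defining nonspecific binding. MOR was measured on rat brain membranes with 1 nM [3H]DAMGO for 45 min at 35 °C. Samples were filtered and scintillation counted, and Ki was obtained by Cheng–Prusoff; duplicates, 3–4 experiments.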

[3] = target: Delta-type opioid receptor (Homo sapiens) (UniProt P41143); assay: Displacement of [3H]diprenorphine from human DOR expressed in CHO cell membranes incubated for 60 mins liquid scintillation counting assay; settings: Cell membrane, filed as agonist
Delta-type opioid receptor (Homo sapiens), sequence (P41143 whole entry): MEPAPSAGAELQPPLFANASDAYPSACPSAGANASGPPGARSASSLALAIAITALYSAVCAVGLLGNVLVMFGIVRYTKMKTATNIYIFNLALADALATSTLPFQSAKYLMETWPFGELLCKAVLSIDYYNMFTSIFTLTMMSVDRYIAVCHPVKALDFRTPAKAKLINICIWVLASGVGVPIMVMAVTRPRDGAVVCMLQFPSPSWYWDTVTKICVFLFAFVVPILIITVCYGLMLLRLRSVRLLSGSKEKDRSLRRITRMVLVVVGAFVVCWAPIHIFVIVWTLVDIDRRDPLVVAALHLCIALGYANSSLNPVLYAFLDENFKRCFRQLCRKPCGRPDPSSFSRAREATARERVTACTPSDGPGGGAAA
Procedure, shortened: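 Membranes from CHO cells expressing human DOR (15–20 μg) in 50 mM Tris-HCl, pH 7.4, were incubated with 0.2 nM [3H]diprenorphine and varied test concentrations for 60 min at 25 °C. Nonspecific binding was set with 1–10 μM unlabeled diprenorphine. Samples were GF/C filtered and scintillation counted.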

[4] = Selectivity index, ratio of Ki for displacement of [3H]U69,593 from kappa opioid receptor in guinea-pig brain membranes to Ki for displacement of [3H]DAMGO from mu opioid receptor in rat brain membranes; format: cell membranes; procedure, shortened: as §2
Rattus norvegicus = species on record: Rattus norvegicus; assay: Selectivity index, ratio of Ki for displacement of [3H][Ile5,6]deltorphin II from delta opioid receptor in rat brain membranes to Ki for displacement of [3H]DAMGO from mu opioid receptor in rat brain membranes; format: cell membranes; procedure, shortened: as §1
Mu-type opioid receptor = Mu-type opioid receptor (Rattus norvegicus, UniProt P33535); assay: Displacement of [3H]DAMGO from mu opioid receptor in rat brain membranes incubated for 45 mins by liquid scintillation counting method; format: cell membranes, Membrane; procedure, shortened: as §1
Mu-type opioid receptor, sequence (P33535 whole entry): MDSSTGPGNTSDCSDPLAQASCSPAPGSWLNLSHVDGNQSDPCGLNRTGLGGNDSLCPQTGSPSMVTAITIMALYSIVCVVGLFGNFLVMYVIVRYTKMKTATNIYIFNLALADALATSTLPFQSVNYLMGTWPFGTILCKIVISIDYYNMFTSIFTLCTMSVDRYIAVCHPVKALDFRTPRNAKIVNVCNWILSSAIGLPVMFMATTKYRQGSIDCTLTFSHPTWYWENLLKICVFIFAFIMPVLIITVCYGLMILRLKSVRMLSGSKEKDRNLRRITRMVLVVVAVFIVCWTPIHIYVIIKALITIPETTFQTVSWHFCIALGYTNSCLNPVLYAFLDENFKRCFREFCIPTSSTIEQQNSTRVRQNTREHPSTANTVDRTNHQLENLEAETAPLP

Mus musculus = assay: Antinociceptive activity in CD1 mouse assessed as inhibition of the writhing response at 200 ug/kg, sc and co-administered with 1 mg/kg naloxone methiodide and measured after 30 mins post dose by acetic acid-induced writhing assay; format: functional, organism-based; settings: dose 200.0 µg/kg
Procedure, shortened: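 Male CD1 mice (30–35 g) received the agonist sc in saline (10 μL/g) together with sc naloxone methiodide 1 mg/kg. At 25 min, 0.6% acetic acid was given ip, and writhes were counted over a 10 min observation period (30 min post-dose). Results were expressed as mean writhes versus saline control and agonist-alone groups; n = 6–7 mice per group; ANOVA with Tukey post hoc.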

Delta-type opioid receptor, sequence (P33533 whole entry): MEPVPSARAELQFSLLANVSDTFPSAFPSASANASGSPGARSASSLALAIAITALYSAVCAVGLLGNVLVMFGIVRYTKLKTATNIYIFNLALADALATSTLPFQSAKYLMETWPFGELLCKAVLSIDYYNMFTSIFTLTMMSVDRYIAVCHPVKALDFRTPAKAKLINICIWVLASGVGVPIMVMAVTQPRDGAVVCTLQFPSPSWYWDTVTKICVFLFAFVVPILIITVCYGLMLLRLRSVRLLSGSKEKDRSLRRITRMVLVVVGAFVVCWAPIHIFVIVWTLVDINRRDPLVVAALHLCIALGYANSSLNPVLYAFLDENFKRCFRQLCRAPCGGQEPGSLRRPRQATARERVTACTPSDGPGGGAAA

| SMILES | Ki [1] [nM] | Ki [2] [nM] | Activity [3] | Ratio Ki [4] | Ratio Ki (Rattus norvegicus) | Ki (Mu-type opioid receptor) [nM] | Activity (Mus musculus) |
| --- | --- | --- | --- | --- | --- | --- | --- |
| CO[C@@]12CC[C@@H](N[C@@H](C)C(=O)O)[C@@H]3Oc4c(O)ccc5c4[C@@]31CCN(C)[C@@H]2C5 | 7.71 | 63.7 | Active |  |  |  |  |
| CO[C@@]12CC[C@H](N[C@@H](Cc3ccccc3)C(=O)O)[C@@H]3Oc4c(O)ccc5c4[C@@]31CCN(C)[C@@H]2C5 |  | 28.5 | Active | 30 | 3.9 | 0.95 |  |
| CO[C@@]12CC[C@@H](NCC(=O)NCC(=O)O)[C@@H]3Oc4c(O)ccc5c4[C@@]31CCN(C)[C@@H]2C5 |  |  | Active | 44 | 1.6 |  | inactive |
| CO[C@@]12CC[C@@H](N[C@@H](Cc3c[nH]c4ccccc34)C(=O)O)[C@@H]3Oc4c(O)ccc5c4[C@@]31CCN(C)[C@@H]2C5 |  |  | Active | 13 | 1.8 |  | inactive |
| CO[C@@]12CC[C@@H](N[C@@H](Cc3ccccc3)C(=O)O)[C@@H]3Oc4c(O)ccc5c4[C@@]31CCN(C)[C@@H]2C5 | 1.03 | 151 | Active | 59 | 0.4 | 2.58 |  |

Reference: ChEMBL document CHEMBL4673223, “Synthesis, Biological, and Structural Explorations of New Zwitterionic Derivatives of 14- O-Methyloxymorphone, as Potent μ/δ Opioid Agonists and Peripherally Selective Antinociceptives” (J Med Chem, 2019)
